Assay results as given in BindingDB's records for doi:10.1021/np300893n (The University of Mississippi, 2013).

Target: Myc proto-oncogene protein (Homo sapiens, UniProt P01106)
Assay: Inhibition of Myc signaling pathway in human HeLa cells assessed as inhibition of PMA induced luciferase treated 30 mins before induction
How it was run: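 Reporter assay in cells transfected with pathway luciferase plasmids. Cells plated at 0.015 × 10⁶ per well in 10% FBS, switched after 24 h to DMEM with 1% FBS, then transfected. 24 h after transfection, compound (final 40, 60, 80 or 100 μM) was added, followed 30 min later by inducer (IL-6, TGF-β, wnt3a or PMA). Luciferase was read 4 or 6 h after induction (6 h for Notch, Wnt, Hedgehog). Value is the IC50 or the lowest concentration giving maximal 50–60% inhibition; two independent experiments.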

Sequence of Myc proto-oncogene protein (P01106 16-454): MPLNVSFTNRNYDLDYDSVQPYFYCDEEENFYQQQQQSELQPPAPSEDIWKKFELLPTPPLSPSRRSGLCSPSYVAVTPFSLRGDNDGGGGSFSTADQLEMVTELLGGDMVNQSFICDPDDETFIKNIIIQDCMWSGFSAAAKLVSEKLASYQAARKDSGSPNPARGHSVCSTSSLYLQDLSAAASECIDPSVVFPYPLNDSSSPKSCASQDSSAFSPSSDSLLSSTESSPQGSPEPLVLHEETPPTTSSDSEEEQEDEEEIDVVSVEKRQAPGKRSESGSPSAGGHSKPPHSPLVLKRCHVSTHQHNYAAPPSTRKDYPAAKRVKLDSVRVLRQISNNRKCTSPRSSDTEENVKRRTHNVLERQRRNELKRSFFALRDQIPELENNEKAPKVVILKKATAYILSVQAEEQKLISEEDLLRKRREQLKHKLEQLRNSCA

Compound: COc1cc(/C=C\c2ccc(OC)c(OC)c2)cc(OC)c1 [(Z)-3,4,3'',5''-Tetramethoxystilbene]
- IC50: 60 µM
